Data taken from paper PMC6796888 (ACS Omega, 2019).

Legend:
Experiment in all cases: In vitro screening, % growth inhibition at 250 μg/mL
E. coli ATCC 25922 = type: cell-based, Escherichia coli; details: Escherichia coli, ATCC25922, 24 h, read-out: % inhibition at 250 μg/mL
In short: (§1)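 Test compounds dissolved in DMSO and diluted in test medium. Mid-log cultures diluted in nutrient broth to McFarland standard and treated with 250 μg/mL in 96-well plates, 37 °C, 160 rpm, 24 h. Growth read as OD at 580 nm; % inhibition calculated from absorbance against untreated growth. Run twice on different occasions.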

S. pneumoniae MTCC 655 = type: cell-based, Streptococcus pneumoniae; details: Streptococcus pneumoniae, MTCC655, 24 h, read-out: % inhibition at 250 μg/mL
In short: as §1

E. faecalis MTCC 439 = type: cell-based, Enterococcus faecalis; details: Enterococcus faecalis, MTCC439, 24 h, read-out: % inhibition at 250 μg/mL
In short: as §1

P. auroginosa MTCC 2453 = type: cell-based, Pseudomonas auroginosa; details: Pseudomonas, MTCC2453, 24 h, read-out: % inhibition at 250 μg/mL
In short: as §1

Row | SMILES | inhibition at 250 µg/mL (E. coli ATCC 25922) [%] | inhibition at 250 µg/mL (S. pneumoniae MTCC 655) [%] | inhibition at 250 µg/mL (E. faecalis MTCC 439) [%] | inhibition at 250 µg/mL (P. auroginosa MTCC 2453) [%]
1 | CNC1=C([N+](=O)[O-])C2(C(=O)Nc3ccc(Br)cc32)c2c(c3ccccc3oc2=O)O1 (stereo not shown) [Compound 4k] | 32 | 19.7 | 18.1 | 4.61
2 | CNC1=C([N+](=O)[O-])C2(C(=O)Nc3ccc(Cl)cc32)C2=C(CC(C)(C)CC2=O)O1 (stereo not shown) [Compound 4b] | 43.2 | 21.3 | 31.9 | 18
3 | CNC1=C([N+](=O)[O-])C2(C(=O)Nc3ccc(Cl)cc32)c2c(c3ccccc3oc2=O)O1 (stereo not shown) [Compound 4j] | 45.8 | 27.8 | 27.2 | 23.1
4 | CNC1=C([N+](=O)[O-])C2(C(=O)Nc3ccc([N+](=O)[O-])cc32)C2=C(CC(C)(C)CC2=O)O1 (stereo not shown) [Compound 4d] | 36.1 | 23.2 | 30.4 | 52.5
